Measured values reported in ChEMBL document CHEMBL1926515, “Synthesis and QSAR study of novel cytotoxic spiro[3H-indole-3,2'(1'H)-pyrrolo[3,4-c]pyrrole]-2,3',5'(1H,2'aH,4'H)-triones” (Eur J Med Chem, 2012).

Experiments:
Format in all cases: functional, cell-based
[1] = system: HCT-116; assay: Cytotoxicity against human HCT116 cells after 48 hrs by sulforhodamine B assay; conditions: HCT-116, 48 h
In short: (§1)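 Cells were seeded at 5×10^4–10^5 per well and allowed to attach for 24 h. Cells were then fixed and SRB-stained, washed with acetic acid, and the dye was recovered in Tris-EDTA for A564. Surviving fraction = OD treated/OD control. IC50 was taken as 50% growth inhibition relative to control, from mean values. Doxorubicin served as reference.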

[2] = system: MCF7; assay: Cytotoxicity against human MCF7 cells after 48 hrs by sulforhodamine B assay; conditions: MCF7, 48 h; in short: as §1
[3] = system: HepG2; assay: Cytotoxicity against human HepG2 cells after 48 hrs by sulforhodamine B assay; conditions: HepG2, 48 h; in short: as §1

Row | Compound | IC50 [1] | IC50 [2] | IC50 [3]
1 | CN1CC2C(=O)N(c3ccc(Cl)cc3)C(=O)C2C12C(=O)Nc1ccc(Cl)cc12 (configuration not stated) | 35.5 µM | 40.6 µM | 29.2 µM
2 | Cc1ccc(N2C(=O)C3CN(C)C4(C(=O)Nc5ccc(Cl)cc54)C3C2=O)cc1 (configuration not stated) | > 126 µM | 49.9 µM | 63.2 µM
3 | CN1CC2C(=O)N(c3ccc(F)cc3)C(=O)C2C12C(=O)Nc1ccccc12 (configuration not stated) | 42.4 µM | 33.9 µM | 87.3 µM
4 | COc1ccc2c(c1)C1(C(=O)N2)C2C(=O)N(c3ccccc3)C(=O)C2CN1C (configuration not stated) | 34.1 µM | 44.8 µM | 44.2 µM
5 | COc1ccc(N2C(=O)C3CN(C)C4(C(=O)Nc5ccccc54)C3C2=O)cc1 (configuration not stated) | 53.6 µM | 48 µM | 72.5 µM
6 | CN1CC2C(=O)N(c3ccccc3)C(=O)C2C12C(=O)Nc1ccccc12 (configuration not stated) | 63.7 µM | 35.6 µM | 32.9 µM
7 | COc1ccc2c(c1)C1(C(=O)N2)C2C(=O)N(c3ccc(Cl)cc3)C(=O)C2CN1C (configuration not stated) | 47.4 µM | 38.7 µM | 43.4 µM
8 | COc1ccc(N2C(=O)C3CN(C)C4(C(=O)Nc5ccc(OC)cc54)C3C2=O)cc1 (configuration not stated) | 40.9 µM | 42.7 µM | 49.7 µM
9 | Cc1ccc(N2C(=O)C3CN(C)C4(C(=O)Nc5ccccc54)C3C2=O)cc1 (configuration not stated) | 46.1 µM | 37.6 µM | 77.1 µM
10 | COc1ccc2c(c1)C1(C(=O)N2)C2C(=O)N(c3ccc(F)cc3)C(=O)C2CN1C (configuration not stated) | 31.3 µM | 44 µM | 27.7 µM
11 | COc1cccc2c1C(=O)c1c(O)c3c(c(O)c1C2=O)C[C@@](O)(C(=O)CO)C[C@@H]3O[C@H]1C[C@H](N)[C@H](O)[C@H](C)O1 [DOXORUBICIN] | 6.86 µM |  | 7.36 µM
12 | CN1CC2C(=O)N(c3ccc(F)cc3)C(=O)C2C12C(=O)Nc1ccc(Cl)cc12 (configuration not stated) | 73.3 µM | 89.9 µM | 41.1 µM
13 | CN1CC2C(=O)N(c3ccc(Cl)cc3)C(=O)C2C12C(=O)Nc1ccccc12 (configuration not stated) | 36.8 µM | 43 µM | 32.4 µM
14 | CN1CC2C(=O)N(c3ccccc3)C(=O)C2C12C(=O)Nc1ccc(Cl)cc12 (configuration not stated) | 33 µM | 38.7 µM | 33 µM
15 | COc1ccc(N2C(=O)C3CN(C)C4(C(=O)Nc5ccc(Cl)cc54)C3C2=O)cc1 (configuration not stated) | 41 µM | 38.1 µM | 28.9 µM
16 | COc1ccc2c(c1)C1(C(=O)N2)C2C(=O)N(c3ccc(C)cc3)C(=O)C2CN1C (configuration not stated) | 46.2 µM | 46.8 µM | 12.2 µM
